Test results reported in ChEMBL document CHEMBL4308898, “Synthesis and biological evaluation of arylpiperazine derivatives as potential anti-prostate cancer agents” (Bioorg Med Chem, 2019).
Calls of active or inactive are those of the source. No cut-off for these calls is given here.

Columns and labels:
[1] = system: RWPE-1; assay: Antiproliferative activity against human RWPE1 cells after 24 hrs by CCK-8 assay; format: cell-based; details: RWPE-1, 24 h
Outline: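 RWPE-1 grown in DMEM with 10% FBS, penicillin 100 U/mL and streptomycin 0.1 mg/mL at 37 °C, 5% CO2. Log-phase cells seeded at 1 × 10^5 cells/mL, cultured 24 h, then exposed to various compound concentrations for 24 h. CCK-8 added, 1 h at 37 °C, absorbance read at 450 nm. Inhibition = (1 − OD treated/OD control) × 100%. IC50 by linear regression of concentration-response curves. Three independent experiments.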

[2] = system: LNCaP; assay: Antiproliferative activity against human LNCAP cells after 24 hrs by CCK-8 assay; format: functional, cell-based
Outline: (§1)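 Media with 10% FBS plus penicillin/streptomycin: RPMI1640 (DU145), F12 (LNCaP), DMEM (PC-3). Log-phase cells seeded at 1 × 10^5 cells/mL and grown 24 h at 37 °C, 5% CO2, then given various compound concentrations for 24 h. CCK-8 added for 1 h, absorbance read at 450 nm. Inhibition = (1 − OD treated/OD control) × 100%. IC50 from linear regression; three independent experiments.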

[3] = system: PC-3; assay: Antiproliferative activity against human PC3 cells after 24 hrs by CCK-8 assay; format: functional, cell-based; details: PC-3, 24 h; outline: as §1
[4] = system: DU-145; assay: Antiproliferative activity against human DU145 cells after 24 hrs by CCK-8 assay; format: functional, cell-based; details: DU-145, 24 h; outline: as §1
[5] = biological target: T1, Androgen receptor (Rattus norvegicus, UniProt P15207); assay: Displacement of fluormone-AL Green from His-tagged/GST-fused recombinant rat androgen receptor LBD expressed in insect cells measured after 4 hrs by fluorescence polarization assay
T1 sequence (P15207 whole entry): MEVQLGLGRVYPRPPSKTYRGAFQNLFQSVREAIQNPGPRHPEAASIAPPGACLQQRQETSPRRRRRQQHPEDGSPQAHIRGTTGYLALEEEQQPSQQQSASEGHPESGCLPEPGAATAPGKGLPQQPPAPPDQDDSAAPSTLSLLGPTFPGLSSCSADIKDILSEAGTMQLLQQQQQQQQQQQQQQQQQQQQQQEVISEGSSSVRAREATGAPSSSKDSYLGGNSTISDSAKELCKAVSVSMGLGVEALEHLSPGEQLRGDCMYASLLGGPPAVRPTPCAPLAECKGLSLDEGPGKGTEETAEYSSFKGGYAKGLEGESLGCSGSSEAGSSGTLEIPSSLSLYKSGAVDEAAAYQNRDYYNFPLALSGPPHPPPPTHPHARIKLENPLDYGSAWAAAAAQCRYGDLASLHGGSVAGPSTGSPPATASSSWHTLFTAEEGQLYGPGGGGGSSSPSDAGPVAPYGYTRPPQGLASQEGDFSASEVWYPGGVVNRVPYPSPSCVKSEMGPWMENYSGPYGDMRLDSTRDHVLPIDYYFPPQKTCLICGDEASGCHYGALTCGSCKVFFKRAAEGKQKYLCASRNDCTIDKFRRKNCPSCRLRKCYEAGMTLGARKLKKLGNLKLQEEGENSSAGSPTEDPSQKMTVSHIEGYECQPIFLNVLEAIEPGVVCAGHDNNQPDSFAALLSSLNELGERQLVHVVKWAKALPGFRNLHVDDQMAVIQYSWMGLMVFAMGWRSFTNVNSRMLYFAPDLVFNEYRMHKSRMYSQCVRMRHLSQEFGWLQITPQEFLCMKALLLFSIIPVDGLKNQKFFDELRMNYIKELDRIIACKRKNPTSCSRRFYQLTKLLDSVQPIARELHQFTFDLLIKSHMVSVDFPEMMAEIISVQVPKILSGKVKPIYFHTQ

[6] = biological target: T2, Androgen receptor (Homo sapiens) (UniProt P10275); details: at 10 µM
T2 sequence (whole entry): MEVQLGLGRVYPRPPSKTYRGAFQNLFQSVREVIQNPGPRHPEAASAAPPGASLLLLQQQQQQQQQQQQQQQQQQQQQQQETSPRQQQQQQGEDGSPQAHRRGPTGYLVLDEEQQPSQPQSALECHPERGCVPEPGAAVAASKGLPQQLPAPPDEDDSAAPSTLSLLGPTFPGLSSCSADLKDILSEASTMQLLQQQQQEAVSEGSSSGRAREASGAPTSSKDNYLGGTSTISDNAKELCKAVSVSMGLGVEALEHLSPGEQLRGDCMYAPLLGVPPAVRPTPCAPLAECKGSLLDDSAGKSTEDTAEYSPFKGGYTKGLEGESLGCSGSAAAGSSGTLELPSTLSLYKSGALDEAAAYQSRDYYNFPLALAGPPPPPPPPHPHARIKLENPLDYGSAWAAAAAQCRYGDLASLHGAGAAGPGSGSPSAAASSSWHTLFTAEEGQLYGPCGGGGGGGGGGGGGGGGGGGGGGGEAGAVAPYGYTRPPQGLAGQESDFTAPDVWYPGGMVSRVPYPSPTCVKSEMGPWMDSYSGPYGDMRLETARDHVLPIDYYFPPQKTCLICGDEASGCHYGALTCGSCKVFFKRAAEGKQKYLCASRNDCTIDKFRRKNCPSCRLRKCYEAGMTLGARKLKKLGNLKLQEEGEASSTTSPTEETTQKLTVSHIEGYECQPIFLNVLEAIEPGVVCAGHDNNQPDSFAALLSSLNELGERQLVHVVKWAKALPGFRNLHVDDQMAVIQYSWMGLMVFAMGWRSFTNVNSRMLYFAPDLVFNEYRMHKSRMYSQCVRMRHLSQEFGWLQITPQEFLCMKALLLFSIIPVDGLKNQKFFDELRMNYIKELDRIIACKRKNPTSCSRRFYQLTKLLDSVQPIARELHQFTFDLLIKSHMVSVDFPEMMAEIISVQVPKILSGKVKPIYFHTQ

| SMILES | IC50 [1] [µM] | IC50 [2] [µM] | IC50 [3] [µM] | IC50 [4] [µM] | IC50 [5] [µM] | inhibition [6] |
| --- | --- | --- | --- | --- | --- | --- |
| CC(C)(C)c1ccc(OCCc2ccc(CN3CCN(c4ccccc4)CC3)cc2)cc1 | 21.1 | 17.9 | 4.86 | 28 | – | – |
| Cc1ccc(OCCc2ccc(CN3CCN(c4ccccc4)CC3)cc2)cc1 | > 50 | 5.62 | 1.47 | 10.1 | 3.66 | 54.7% |
| Fc1ccc(OCCc2ccc(CN3CCN(c4ccccc4)CC3)cc2)cc1 | 4.62 | 7.83 | 5.7 | 6.86 | – | 35.1% |
| c1ccc(N2CCN(Cc3ccc(CCOc4cccc5ccccc45)cc3)CC2)cc1 | 12.2 | 8.92 | 4.72 | 16 | – | 32.5% |
| Cc1ccc(OCCc2ccc(CN3CCN(c4ccccc4)CC3)cc2)cc1C | 12.3 | 17.6 | 6.72 | 15.6 | – | – |
| Cc1ccccc1OCCc1ccc(CN2CCN(c3ccccc3)CC2)cc1 | > 50 | 34.9 | 15.1 | 29.2 | – | – |
| CC(C)(C)NC(=O)[C@H]1CC[C@H]2[C@@H]3CC[C@H]4NC(=O)C=C[C@]4(C)[C@H]3CC[C@]12C [FINASTERIDE] | – | 13.5 | – | 14.5 | – | – |
| Brc1ccc(OCCc2ccc(CN3CCN(c4ccccc4)CC3)cc2)cc1 | 15.7 | 13.5 | 6.69 | 10.1 | – | – |
| COc1ccccc1OCCc1ccc(CN2CCN(c3ccccc3)CC2)cc1 | > 50 | > 50 | > 50 | > 50 | – | – |
| FC(F)(F)c1ccc(OCCc2ccc(CN3CCN(c4ccccc4)CC3)cc2)cc1 | 13.2 | 8.76 | 4.96 | 4.81 | 4.03 | 48.2% |
| c1ccc(N2CCN(Cc3ccc(CCOc4cccc5c4CCCC5)cc3)CC2)cc1 | 27.8 | 19.3 | 17.7 | 12.2 | – | – |
| Brc1ccccc1OCCc1ccc(CN2CCN(c3ccccc3)CC2)cc1 | > 50 | 41.9 | > 50 | 11.6 | – | – |
| Clc1ccc(OCCc2ccc(CN3CCN(c4ccccc4)CC3)cc2)cc1 | 4.76 | 8.64 | 3.59 | 9.2 | – | 32.4% |
| FC(F)(F)c1ccccc1OCCc1ccc(CN2CCN(c3ccccc3)CC2)cc1 | > 50 | 32.2 | > 50 | 9.43 | – | – |
| c1ccc(N2CCN(Cc3ccc(CCOc4ccc5c(c4)CCCC5)cc3)CC2)cc1 | > 50 | > 50 | > 50 | 40.4 | – | – |
| Clc1ccccc1OCCc1ccc(CN2CCN(c3ccccc3)CC2)cc1 | > 50 | > 50 | > 50 | 38.6 | – | – |
| COc1ccc(OCCc2ccc(CN3CCN(c4ccccc4)CC3)cc2)cc1 | > 50 | 7.46 | 8.95 | 9.79 | 1.15 | 67.1% |
| Clc1cc(Cl)cc(OCCc2ccc(CN3CCN(c4ccccc4)CC3)cc2)c1 | 47.2 | 19.4 | 10.1 | 13.2 | – | – |
| Fc1ccccc1OCCc1ccc(CN2CCN(c3ccccc3)CC2)cc1 | 19.7 | 17.8 | 48.8 | 7.21 | – | – |
| CC(C)c1ccc(OCCc2ccc(CN3CCN(c4ccccc4)CC3)cc2)cc1 | > 50 | > 50 | > 50 | 6.4 | – | 40.2% |
| Cc1cc(C)cc(OCCc2ccc(CN3CCN(c4ccccc4)CC3)cc2)c1 | 4.86 | 7.43 | 2.99 | 3.44 | – | 16.7% |
| O=[N+]([O-])c1ccc(OCCc2ccc(CN3CCN(c4ccccc4)CC3)cc2)cc1 | 3.87 | 8.51 | 9.23 | 8.74 | 3.82 | 50.1% |
| C[C@]12C=CC3=C4CCC(=O)C=C4CC[C@H]3[C@@H]1CC[C@@]2(C)O | – | – | – | – | – | inactive |
| Clc1ccc(OCCc2ccc(CN3CCN(c4ccccc4)CC3)cc2)cc1Cl | > 50 | 19.8 | 23 | 5.36 | – | 41.1% |
| N#Cc1ccc(OCCc2ccc(CN3CCN(c4ccccc4)CC3)cc2)c(F)c1 | > 50 | > 50 | > 50 | 0.77 | – | 24.5% |
| N#Cc1ccc(OCCc2ccc(CN3CCN(c4ccccc4)CC3)cc2)cc1 | > 50 | 43.6 | 1.05 | 46.2 | 4.22 | 47.2% |
| CCOc1ccc(OCCc2ccc(CN3CCN(c4ccccc4)CC3)cc2)cc1 | > 50 | > 50 | > 50 | 14.2 | – | – |
| COc1ccccc1N1CCN(CC(O)COc2cccc3ccccc23)CC1 (stereo unspecified) [NAFTOPIDIL] | > 50 | – | – | – | – | – |
| N#Cc1ccccc1OCCc1ccc(CN2CCN(c3ccccc3)CC2)cc1 | > 50 | > 50 | > 50 | 2.51 | – | 32.1% |
| c1ccc(OCCc2ccc(CN3CCN(c4ccccc4)CC3)cc2)cc1 | > 50 | 6.67 | 8.2 | 9.82 | – | 40.6% |
